Reference: ChEMBL document CHEMBL3286131, “Design, synthesis and systematic evaluation of cytotoxic 3-heteroarylisoquinolinamines as topoisomerases inhibitors” (Eur J Med Chem, 2014)
Values joined by “and” are separate entries in the source; they are usually repeats but may differ in a detail not shown here. Equal values may be shown once.

How the values were obtained:
[1] = Cytotoxicity against human MCF10A cells after 2 days; type: cell-based, MCF-10A
Method in brief: (§1)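 Cells seeded at 2-4 × 10^4 per well in medium with 10% FBS and incubated overnight at 37 °C, 5% CO2. Graded compound concentrations added on day 2. CCK-8 reagent added on day 4 for a further 4 h, absorbance read at 450 nm. IC50 from a four-parameter logistic fit; mean ± S.D. of three experiments run in triplicate.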

[2] = Cytotoxicity against human HCT15 cells after 2 days; type: functional, cell-based, HCT-15; method in brief: as §1
T47D = assay: Cytotoxicity against human T47D cells after 2 days; type: functional, cell-based; method in brief: as §1
DU-145 = assay: Cytotoxicity against human DU145 cells after 2 days; type: functional, cell-based; method in brief: as §1
[3] = target: DNA topoisomerase 2-alpha (Homo sapiens) (UniProt P11388); assay: Inhibition of human DNA topoisomerase-2a-mediated relaxation of supercoiled DNA pBR322 at 100 uM after 4 hrs using ethidium bromide staining by agarose gel electrophoresis analysis
Method in brief: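 Supercoiled pBR322 (200 ng) incubated with human topo IIα (1 unit) ± compound for 30 min at 30 °C. Buffer: 10 mM Tris-HCl pH 7.9, 50 mM NaCl, 50 mM KCl, 5 mM MgCl2, 1 mM EDTA, 1 mM ATP, BSA. Stopped with EDTA. 1% agarose gel run at 25 V for 4 h in TAE, ethidium bromide stain, supercoiled DNA quantified by UV imaging.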

[4] = target: T1, DNA topoisomerase 1 (Homo sapiens) (UniProt P11387); assay: Inhibition of recombinant human DNA topoisomerase-1-mediated relaxation of supercoiled DNA pBR322 at 100 uM after 7 hrs using ethidium bromide staining by agarose gel electrophoresis analysis
T1 sequence (whole entry): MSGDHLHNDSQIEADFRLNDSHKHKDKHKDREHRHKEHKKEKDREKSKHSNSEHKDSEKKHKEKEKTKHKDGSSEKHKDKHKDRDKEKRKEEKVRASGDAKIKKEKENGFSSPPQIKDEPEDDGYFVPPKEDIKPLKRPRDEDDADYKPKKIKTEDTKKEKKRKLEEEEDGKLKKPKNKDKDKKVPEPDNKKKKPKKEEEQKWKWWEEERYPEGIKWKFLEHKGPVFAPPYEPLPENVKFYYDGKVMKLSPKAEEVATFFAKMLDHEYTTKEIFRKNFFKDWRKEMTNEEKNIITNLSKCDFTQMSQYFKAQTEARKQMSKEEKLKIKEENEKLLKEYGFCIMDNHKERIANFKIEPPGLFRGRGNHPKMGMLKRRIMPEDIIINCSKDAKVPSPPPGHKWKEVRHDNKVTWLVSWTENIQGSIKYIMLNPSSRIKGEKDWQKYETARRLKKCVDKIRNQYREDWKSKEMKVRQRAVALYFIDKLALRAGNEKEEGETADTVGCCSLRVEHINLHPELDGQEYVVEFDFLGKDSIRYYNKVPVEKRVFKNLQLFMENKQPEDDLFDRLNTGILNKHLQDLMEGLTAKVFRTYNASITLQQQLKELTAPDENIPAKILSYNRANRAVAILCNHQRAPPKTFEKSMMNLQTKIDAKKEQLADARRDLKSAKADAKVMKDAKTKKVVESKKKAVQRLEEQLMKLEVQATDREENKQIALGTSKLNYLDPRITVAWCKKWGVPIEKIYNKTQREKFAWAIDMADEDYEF
Method in brief: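 pBR322 (100 ng) incubated with recombinant human topo I (0.4 units) ± compound for 30 min at 37 °C. Buffer: 10 mM Tris-HCl pH 7.9, 150 mM NaCl, 0.1% BSA, 1 mM spermidine, 5% glycerol. Quenched with sarcosyl stop solution. 1% agarose gel run at 15 V for 7 h in TAE, ethidium bromide stain, supercoiled DNA quantified under UV.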

HeLa [5] = assay: Cell cycle arrest in human HeLa cells assessed as accumulation at G2/M phase phase at 25 uM after 24 hrs using […] by flow cytometry analysis relative to control; type: functional
Method in brief: (§2)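 HeLa cells exposed to graded compound concentrations for 24 h, harvested by centrifugation, PBS-washed twice, fixed overnight on ice in 70% ethanol. Stained with 10 μg/mL propidium iodide plus 0.5 mg/mL RNase and 0.1% Triton X-100 in PBS, 30 min at 37 °C in the dark. Flow cytometry gates: sub-G0/G1, G0/G1, S, G2/M.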

HeLa [6] = assay: Cell cycle arrest in human HeLa cells assessed as accumulation at G2/M phase phase at 50 uM after 24 hrs using […] by flow cytometry analysis relative to control; type: functional; method in brief: as §2
HeLa [7] = assay: Cell cycle arrest in human HeLa cells assessed as accumulation at G2/M phase phase at 5 uM after 24 hrs using ethidium bromide staining by flow cytometry analysis relative to control; type: functional; conditions: in the assay text read “propidium iodide staining” for “ethidium bromide staining”; method in brief: as §2
HeLa [8] = assay: Cell cycle arrest in human HeLa cells assessed as accumulation at S phase phase at 25 uM after 24 hrs using […] by flow cytometry analysis relative to control; type: functional; method in brief: as §2
HeLa [9] = assay: Cell cycle arrest in human HeLa cells assessed as accumulation at G0/G1 phase phase at 25 uM after 24 hrs using […] by flow cytometry analysis relative to control; type: functional; method in brief: as §2
HeLa [10] = assay: Cell cycle arrest in human HeLa cells assessed as accumulation at sub-G0/G1 phase at 25 uM after 24 hrs using […] by flow cytometry analysis relative to control; type: functional; method in brief: as §2
HeLa [11] = assay: Cell cycle arrest in human HeLa cells assessed as accumulation at S phase phase at 50 uM after 24 hrs using […] by flow cytometry analysis relative to control; type: functional; method in brief: as §2
HeLa [12] = assay: Cell cycle arrest in human HeLa cells assessed as accumulation at G0/G1 phase phase at 5 uM after 24 hrs using ethidium bromide staining by flow cytometry analysis relative to control; type: functional; conditions: in the assay text read “propidium iodide staining” for “ethidium bromide staining”; method in brief: as §2
HeLa [13] = assay: Cell cycle arrest in human HeLa cells assessed as accumulation at G2/M phase phase at 10 uM after 24 hrs using ethidium bromide staining by flow cytometry analysis relative to control; type: functional; conditions: in the assay text read “propidium iodide staining” for “ethidium bromide staining”; method in brief: as §2
HeLa [14] = assay: Cell cycle arrest in human HeLa cells assessed as accumulation at sub-G0/G1 phase at 10 uM after 24 hrs using ethidium bromide staining by flow cytometry analysis relative to control; type: functional; conditions: in the assay text read “propidium iodide staining” for “ethidium bromide staining”; method in brief: as §2
HeLa [15] = assay: Cell cycle arrest in human HeLa cells assessed as accumulation at S phase phase at 5 uM after 24 hrs using ethidium bromide staining by flow cytometry analysis relative to control; type: functional; conditions: in the assay text read “propidium iodide staining” for “ethidium bromide staining”; method in brief: as §2
HeLa [16] = assay: Cell cycle arrest in human HeLa cells assessed as accumulation at S phase phase at 10 uM after 24 hrs using ethidium bromide staining by flow cytometry analysis relative to control; type: functional; conditions: in the assay text read “propidium iodide staining” for “ethidium bromide staining”; method in brief: as §2
HeLa [17] = assay: Cell cycle arrest in human HeLa cells assessed as accumulation at G0/G1 phase phase at 10 uM after 24 hrs using ethidium bromide staining by flow cytometry analysis relative to control; type: functional; conditions: in the assay text read “propidium iodide staining” for “ethidium bromide staining”; method in brief: as §2
HeLa [18] = assay: Cell cycle arrest in human HeLa cells assessed as accumulation at G0/G1 phase phase at 50 uM after 24 hrs using […] by flow cytometry analysis relative to control; type: functional; method in brief: as §2
HeLa [19] = assay: Cell cycle arrest in human HeLa cells assessed as accumulation at sub-G0/G1 phase at 50 uM after 24 hrs using […] by flow cytometry analysis relative to control; type: functional; method in brief: as §2

Chain of DNA topoisomerase 2-alpha (Homo sapiens) (P11388 whole entry): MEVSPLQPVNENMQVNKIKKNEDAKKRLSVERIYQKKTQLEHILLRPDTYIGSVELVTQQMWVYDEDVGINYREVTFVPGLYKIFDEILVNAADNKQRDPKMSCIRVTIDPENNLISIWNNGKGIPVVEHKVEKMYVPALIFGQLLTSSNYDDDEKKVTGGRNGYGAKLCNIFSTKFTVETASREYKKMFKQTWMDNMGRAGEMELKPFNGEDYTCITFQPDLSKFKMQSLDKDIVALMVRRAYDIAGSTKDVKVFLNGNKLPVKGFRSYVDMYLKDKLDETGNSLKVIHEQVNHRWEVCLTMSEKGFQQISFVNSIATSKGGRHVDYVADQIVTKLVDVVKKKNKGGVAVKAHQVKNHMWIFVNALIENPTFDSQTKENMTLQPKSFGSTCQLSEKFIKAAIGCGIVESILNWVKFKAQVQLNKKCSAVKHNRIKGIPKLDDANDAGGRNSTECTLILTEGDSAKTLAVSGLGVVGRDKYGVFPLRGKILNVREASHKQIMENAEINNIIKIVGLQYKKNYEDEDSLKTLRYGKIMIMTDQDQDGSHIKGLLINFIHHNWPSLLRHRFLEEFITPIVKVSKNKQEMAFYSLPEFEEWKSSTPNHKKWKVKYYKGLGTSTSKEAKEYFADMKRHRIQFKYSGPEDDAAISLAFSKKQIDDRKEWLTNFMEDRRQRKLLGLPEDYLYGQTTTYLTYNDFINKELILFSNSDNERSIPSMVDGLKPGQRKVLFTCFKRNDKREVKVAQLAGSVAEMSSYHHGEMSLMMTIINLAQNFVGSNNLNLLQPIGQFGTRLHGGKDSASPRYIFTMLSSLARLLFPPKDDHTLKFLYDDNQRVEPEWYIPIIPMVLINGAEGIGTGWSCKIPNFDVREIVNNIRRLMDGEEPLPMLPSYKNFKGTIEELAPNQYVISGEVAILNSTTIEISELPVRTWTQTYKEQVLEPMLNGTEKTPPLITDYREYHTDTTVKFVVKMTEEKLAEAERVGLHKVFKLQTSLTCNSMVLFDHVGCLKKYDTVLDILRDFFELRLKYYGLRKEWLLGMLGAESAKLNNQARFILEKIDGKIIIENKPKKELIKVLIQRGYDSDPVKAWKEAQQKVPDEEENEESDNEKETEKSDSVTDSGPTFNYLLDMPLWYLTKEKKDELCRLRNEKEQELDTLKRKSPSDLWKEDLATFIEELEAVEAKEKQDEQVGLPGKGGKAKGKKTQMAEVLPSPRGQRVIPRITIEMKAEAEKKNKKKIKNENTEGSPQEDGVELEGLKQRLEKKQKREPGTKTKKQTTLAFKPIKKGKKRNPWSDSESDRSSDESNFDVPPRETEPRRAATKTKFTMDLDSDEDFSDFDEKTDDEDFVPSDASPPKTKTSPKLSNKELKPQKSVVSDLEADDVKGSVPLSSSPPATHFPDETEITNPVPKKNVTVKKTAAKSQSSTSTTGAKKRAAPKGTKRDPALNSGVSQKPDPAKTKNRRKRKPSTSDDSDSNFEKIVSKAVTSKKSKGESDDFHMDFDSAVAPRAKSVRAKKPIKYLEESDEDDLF

Compound | IC50 ([1]; Homo sapiens, MCF-10A, 48 h) | IC50 ([2]; hct-15) | IC50 (T47D; t47d) | IC50 (DU-145; Homo sapiens, DU-145, 48 h) | IC50 ([1]; mcf-10a) | IC50 (T47D; Homo sapiens, T47D, 48 h) | IC50 (DU-145; du-145) | also measured
Cc1ccc2c(N3CCOCC3)nc(-c3cccs3)cc2c1 | 48.7 µM | 7.79 µM | 7.88 µM |  |  |  |  | 
CN1CCN(c2nc(-c3cccs3)cc3ccccc23)CC1 [listing 1 of 2 here] |  | 2.44 µM |  | 40.2 µM | 18.1 µM | 15.4 µM |  | 
Cc1ccc2cc(-c3cccs3)nc(N3CCCCC3)c2c1 | > 50 µM | 3.74 µM | 7.38 µM | > 50 µM |  |  |  | 
CN1CCN(c2nc(-c3cccs3)cc3ccccc23)CC1 [listing 2 of 2 here] |  | 7.9 µM | 16.1 µM |  | 38.8 µM |  | 44.5 µM | 
Cc1ccc2cc(-c3cccs3)nc(N3CCN(C)CC3)c2c1 [listing 1 of 2 here] | 11.6 µM | 1.64 µM | 1.96 µM | 16.2 µM |  |  |  | 
CCN1CCN(c2nc(-c3cccs3)cc3ccc(C)cc23)CC1 [listing 1 of 2 here] |  | 3.63 µM | 4.15 µM | 29.4 µM | 43.1 µM |  |  | 
CCN1CCN(c2nc(-c3cccs3)cc3ccc(C)cc23)CC1 [listing 2 of 2 here] | 42.9 µM | 7.71 µM |  |  |  | 2.84 µM | 31.1 µM | 
Cc1ccc2c(N3CCCCC3)nc(-c3cccs3)cc2c1 |  | 1.88 µM | 8.03 µM |  |  |  |  | 
Cc1ccc2cc(-c3cccs3)nc(N3CCOCC3)c2c1 |  | 9.52 µM | 7.63 µM |  | 49.1 µM |  | 48.3 µM | 
COc1cccc2c1C(=O)c1c(O)c3c(c(O)c1C2=O)C[C@@](O)(C(=O)CO)C[C@@H]3O[C@H]1C[C@H](N)[C@H](O)[C@H](C)O1 [DOXORUBICIN] | 0.93 µM |  |  | 4.88 µM |  | 0.84 µM |  | 
Cc1ccc2c(N3CCN(C)CC3)nc(-c3cccs3)cc2c1 |  |  |  |  |  |  |  | inhibition [3]: 0%; inhibition [4]: 5.1% and 11.2%
CCN1CCN(c2nc(-c3cccs3)cc3cc(C)ccc23)CC1 | 28.9 µM | 4.4 µM | 17.7 µM |  |  |  | 22.1 µM | 
CC[C@@]1(O)C(=O)OCc2c1cc1n(c2=O)Cc2cc3ccccc3nc2-1 [CAMPTOTHECIN] | 0.27 µM |  |  | 4.01 µM |  | 0.28 µM |  | IC50 ([2]; Homo sapiens, HCT-15, 48 h): 10.1 µM
Cc1ccc2cc(-c3cccs3)nc(N3CCN(C)CC3)c2c1 [listing 2 of 2 here] |  |  |  |  | 20.9 µM | 1.02 µM | 24.7 µM | IC50 ([2]; Homo sapiens, HCT-15, 48 h): 1.04 µM
Cl.Nc1nc(-c2cccs2)cc2ccccc12 |  | 24.4 µM | 17.5 µM |  |  |  |  | Activity (HeLa [5]): 11.42%; Activity (HeLa [6]): 22.37%; Activity (HeLa [7]): 16.08%; Activity (HeLa [8]): 13.82%; Activity (HeLa [9]): 56.01%; Activity (HeLa [10]): 5.22%; Activity (HeLa [11]): 10.09%; Activity (HeLa [12]): 63.67%; Activity (HeLa [13]): 13.67%; Activity (HeLa [14]): 6.6%; Activity (HeLa [15]): 7.76%; Activity (HeLa [16]): 9.55%; Activity (HeLa [17]): 64.43%; Activity (HeLa [18]): 52.6%; Activity (HeLa [19]): 6.54%
Cc1cccc2c(N=[N+]=[N-])nc(-c3cccs3)cc12 | > 50 µM |  |  | > 50 µM |  | > 50 µM |  | inhibition [3]: 4.8%; IC50 ([2]; Homo sapiens, HCT-15, 48 h): > 50 µM; inhibition [4]: 2.1%
